Experiments:
[1] = molecular target: T1, Adenosine receptor A1 (Homo sapiens) (UniProt P30542); test: Displacement of […] from human adenosine A1 receptor expressed in CHO cells by scintillation counting relative to control; assay type: cell-based; set-up: concentration or dose not given beside the values
T1 sequence (whole entry): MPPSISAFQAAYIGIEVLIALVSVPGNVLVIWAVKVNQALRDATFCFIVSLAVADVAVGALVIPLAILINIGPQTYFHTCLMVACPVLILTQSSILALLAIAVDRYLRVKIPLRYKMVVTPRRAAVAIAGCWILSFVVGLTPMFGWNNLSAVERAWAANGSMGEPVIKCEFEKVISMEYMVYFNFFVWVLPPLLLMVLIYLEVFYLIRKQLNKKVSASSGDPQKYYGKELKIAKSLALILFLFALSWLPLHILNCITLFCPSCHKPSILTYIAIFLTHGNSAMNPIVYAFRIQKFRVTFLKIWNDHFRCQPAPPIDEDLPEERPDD
Summary of the method: (§1)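 Equilibrium competition in 50 mM Tris HCl pH 7.4 with 0.8 IU/mL adenosine deaminase and 1.6 nM [3H]DPCPX. Increasing ligand concentrations ± 10 μM PD81,723. CHO-hA1 membranes (10 μg protein) incubated 1 h at 25 °C. GF/B filtration, scintillation counting. Nonspecific binding defined with 10 μM CPA. High- and low-affinity Ki taken from biphasic curves.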

Adenosine receptor A1 [2] = molecular target: T2, Adenosine receptor A1 (Homo sapiens, UniProt P30542); test: Displacement of […] from human adenosine A1 receptor expressed in CHO cells by scintillation counting in presence of 10 uM allosteric modulator PD-81723; assay type: cell-based; summary of the method: as §1
T2 sequence (P30542 whole entry): T1 sequence (whole entry)

Adenosine receptor A1 [3] = molecular target: T2, Adenosine receptor A1; test: Displacement of […] from human adenosine A1 receptor expressed in CHO cells by scintillation counting; assay type: cell-based; summary of the method: as §1
[4] = molecular target: T1, Adenosine receptor A1 (Homo sapiens); test: Agonist activity at human adenosine A1 receptor expressed in CHO cells assessed as [35S]GTPgammaS binding by scintillation counting in presence of 10 uM allosteric modulator PD-81723 relative to control; assay type: functional, cell-based
Summary of the method: (§2)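 CHO-hA1 membranes (5 μg protein) preincubated 30 min at 25 °C in 50 mM Tris, 100 mM NaCl, 10 mM MgCl, pH 7.4 with 3 μM GDP and a concentration range of agonist, with or without 10 μM PD81,723. 0.3 nM (final) [35S]GTPγS then added for 45 min at 25 °C. Filtration, washing, scintillation counting. Emax given as percent of maximal stimulation by the reference agonist. Control and PD81,723 pEC50 compared to give fold shift.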

Adenosine receptor A1 [5] = molecular target: T2, Adenosine receptor A1; test: Agonist activity at human adenosine A1 receptor expressed in CHO cells assessed as stimulation of ERK1/2 phosphorylation in presence of 10 uM allosteric modulator PD-81723; assay type: functional, cell-based
Summary of the method: (§3)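 Intact CHO-hA1 cells seeded at 40 000/well. After 6 h, washed and serum-starved in DMEM for 14 h. Pretreated 30 min with 0.8 IU/mL adenosine deaminase, then stimulated 5 min with compound ± 10 μM PD81,723. Lysed; phospho-ERK1/2 read by AlphaScreen SureFire after ≥3 h dark incubation at room temperature. Emax given as percent of the reference agonist. Mean ± SEM of ≥3 experiments. Fold shift in pEC50 versus control.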

Adenosine receptor A1 [6] = molecular target: T2, Adenosine receptor A1; test: Agonist activity at human adenosine A1 receptor expressed in CHO cells assessed as stimulation of ERK1/2 phosphorylation; assay type: functional, cell-based; summary of the method: as §3
Adenosine receptor A1 [7] = molecular target: T2, Adenosine receptor A1; test: Displacement of […] from human adenosine A1 receptor expressed in CHO cells at low affinity site by scintillation counting; assay type: cell-based; summary of the method: as §1
Adenosine receptor A1 [8] = molecular target: T2, Adenosine receptor A1; test: Displacement of […] from human adenosine A1 receptor expressed in CHO cells at high affinity site by scintillation counting; assay type: cell-based; summary of the method: as §1
[9] = molecular target: T1, Adenosine receptor A1 (Homo sapiens); test: Selectivity ratio of EC50 for human adenosine A1 receptor-mediated ERK1/2 phosphorylation to EC50 for human adenosine A1 receptor-mediated ERK1/2 phosphorylation in presence of 10 uM allosteric modulator PD-81723 assessed as; summary of the method: as §3
Adenosine receptor A1 [10] = molecular target: T2, Adenosine receptor A1; test: Agonist activity at human adenosine A1 receptor expressed in CHO cells assessed as [35S]GTPgammaS binding by scintillation counting in presence of 10 uM allosteric modulator PD-81723; assay type: functional, cell-based; summary of the method: as §2
[11] = molecular target: T1, Adenosine receptor A1 (Homo sapiens); test: Displacement of [3H]CCPA from human adenosine A1 receptor expressed in CHO cells by scintillation counting relative to control; assay type: cell-based
Summary of the method: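 Filtration and scintillation counting. Nonspecific binding defined with 10 μM CPA. pKi and maximal displacement given as percent of specific binding. pKi compared by one-way ANOVA with Bonferroni test.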

Adenosine receptor A1 [12] = molecular target: T2, Adenosine receptor A1; test: Agonist activity at human adenosine A1 receptor expressed in CHO cells assessed as [35S]GTPgammaS binding by scintillation counting; assay type: functional, cell-based; summary of the method: as §2
[13] = molecular target: T1, Adenosine receptor A1 (Homo sapiens); test: Agonist activity at human adenosine A1 receptor expressed in CHO cells assessed as stimulation of ERK1/2 phosphorylation in presence of 10 uM allosteric modulator PD-81723 relative to control; assay type: functional, cell-based; summary of the method: as §3
[14] = molecular target: T1, Adenosine receptor A1 (Homo sapiens); test: Selectivity ratio of EC50 for human adenosine A1 receptor to EC50 for human adenosine A1 receptor in presence of 10 uM allosteric modulator PD-81723; summary of the method: as §2
[15] = molecular target: T1, Adenosine receptor A1 (Homo sapiens); test: Agonist activity at human adenosine A1 receptor expressed in CHO cells assessed as [35S]GTPgammaS binding by scintillation counting relative to control; assay type: functional, cell-based; summary of the method: as §2
[16] = molecular target: T1, Adenosine receptor A1 (Homo sapiens); test: Agonist activity at human adenosine A1 receptor expressed in CHO cells assessed as stimulation of ERK1/2 phosphorylation relative to control; assay type: functional, cell-based; summary of the method: as §3
Adenosine receptor A1 [17] = molecular target: T2, Adenosine receptor A1; test: Enhancement of [3H]CCPA binding to human adenosine A1 receptor expressed in CHO cells by scintillation counting

| SMILES | Activity [1] [%] | Ki (Adenosine receptor A1 [2]; read-out: Ki) [nM] | Ki (Adenosine receptor A1 [3]; read-out: Ki) [nM] | Ki (Adenosine receptor A1 [2]; read-out: pKi (converted)) [nM] | Emax [11] [%] | Ki (Adenosine receptor A1 [3]; read-out: pKi (converted)) [nM] | further results |
| --- | --- | --- | --- | --- | --- | --- | --- |
| Nc1sc2c(c1C(=O)c1ccc(Cl)c(Cl)c1)CCN(CCCCOc1ccc(Nc3ncnc4c3ncn4[C@@H]3O[C@H](CO)[C@@H](O)[C@H]3O)cc1)C2 | 100 | 313 | 618 |  |  |  |  |
| COc1ccc(Nc2ncnc3c2ncn3[C@@H]2O[C@H](CO)[C@@H](O)[C@H]2O)cc1 | 100 | 195 | 842 | 191 | 100 | 832 | Emax [4]: 91%; EC50 (Adenosine receptor A1 [5]; read-out: EC50): 5 nM; EC50 (Adenosine receptor A1 [6]; read-out: EC50): 22 nM; EC50 (Adenosine receptor A1 [6]; read-out: pEC50 (converted)): 20.9 nM; Ki (Adenosine receptor A1 [7]; read-out: Ki): 1990 nM; Ki (Adenosine receptor A1 [7]; read-out: pKi (converted)): 1860 nM; Ki (Adenosine receptor A1 [8]; read-out: Ki): 71 nM; Ki (Adenosine receptor A1 [8]; read-out: pKi (converted)): 42.7 nM; Ratio EC50 [9]: 4.4; EC50 (Adenosine receptor A1 [10]; read-out: EC50): 29 nM; EC50 (Adenosine receptor A1 [10]; read-out: pEC50 (converted)): 30.2 nM; EC50 (Adenosine receptor A1 [12]; read-out: EC50): 142 nM; EC50 (Adenosine receptor A1 [12]; read-out: pEC50 (converted)): 123 nM; Emax [13]: 131%; Ratio EC50 [14]: 4.9; Emax [15]: 100%; Emax [16]: 100% |
| Nc1sc2c(c1C(=O)c1ccc(Cl)c(Cl)c1)CCN(CCCOc1ccc([N+](=O)[O-])cc1)C2 |  |  |  |  | 204 |  | EC50 (Adenosine receptor A1 [17]): 3700 nM |
| Nc1sc2c(c1C(=O)c1ccc(Cl)c(Cl)c1)CCN(CCOc1ccc(Nc3ncnc4c3ncn4[C@@H]3O[C@H](CO)[C@@H](O)[C@H]3O)cc1)C2 | 100 | 469 | 751 |  |  | 741 |  |
| Nc1sc2c(c1C(=O)c1ccc(Cl)c(Cl)c1)CCN(CCCCCCOc1ccc(Nc3ncnc4c3ncn4[C@@H]3O[C@H](CO)[C@@H](O)[C@H]3O)cc1)C2 | 103 | 288 | 419 | 275 |  | 479 |  |
| Nc1sc2c(c1C(=O)c1ccc(Cl)c(Cl)c1)CCN(CCCCCCCCCCOc1ccc(Nc3ncnc4c3ncn4[C@@H]3O[C@H](CO)[C@@H](O)[C@H]3O)cc1)C2 | 55 | 1360 | 1470 | 1290 |  | 1260 |  |
| Nc1sc2c(c1C(=O)c1ccc(Cl)c(Cl)c1)CCN(CCCCCCCCOc1ccc(Nc3ncnc4c3ncn4[C@@H]3O[C@H](CO)[C@@H](O)[C@H]3O)cc1)C2 | 65 | 591 | 836 | 457 |  | 776 |  |
| Nc1sc2c(c1C(=O)c1ccc(Cl)c(Cl)c1)CCN(CCCCCCCOc1ccc(Nc3ncnc4c3ncn4[C@@H]3O[C@H](CO)[C@@H](O)[C@H]3O)cc1)C2 | 91 | 347 | 450 |  |  |  |  |
| Nc1sc2c(c1C(=O)c1ccc(Cl)c(Cl)c1)CCN(CCCCCOc1ccc([N+](=O)[O-])cc1)C2 |  |  |  |  | 185 |  | EC50 (Adenosine receptor A1 [17]): 5200 nM |
| Nc1sc2c(c1C(=O)c1ccc(Cl)c(Cl)c1)CCN(CCOc1ccc([N+](=O)[O-])cc1)C2 |  |  |  |  | 250 |  | EC50 (Adenosine receptor A1 [17]): 8500 nM |
| Cc1sc(N)c(C(=O)c2cccc(C(F)(F)F)c2)c1C |  |  |  |  | 140 |  |  |
| Nc1sc2c(c1C(=O)c1ccc(Cl)c(Cl)c1)CCN(CCCCCCCCCOc1ccc(Nc3ncnc4c3ncn4[C@@H]3O[C@H](CO)[C@@H](O)[C@H]3O)cc1)C2 | 83 | 651 | 679 |  | 79 | 661 | Emax [4]: 105%; EC50 (Adenosine receptor A1 [5]; read-out: EC50): 813 nM; EC50 (Adenosine receptor A1 [5]; read-out: pEC50 (converted)): 692 nM; EC50 (Adenosine receptor A1 [6]; read-out: EC50): 1070 nM; EC50 (Adenosine receptor A1 [6]; read-out: pEC50 (converted)): 955 nM; Ratio EC50 [9]: 1.3; EC50 (Adenosine receptor A1 [10]; read-out: EC50): 181 nM; EC50 (Adenosine receptor A1 [10]; read-out: pEC50 (converted)): 178 nM; EC50 (Adenosine receptor A1 [12]; read-out: EC50): 390 nM; Emax [13]: 122%; Ratio EC50 [14]: 2.2; Emax [15]: 110%; Emax [16]: 123% |
| Nc1sc2c(c1C(=O)c1ccc(Cl)c(Cl)c1)CCN(CCCCCOc1ccc(Nc3ncnc4c3ncn4[C@@H]3O[C@H](CO)[C@@H](O)[C@H]3O)cc1)C2 | 100 | 114 | 219 | 110 | 97 | 214 | Emax [4]: 97%; EC50 (Adenosine receptor A1 [5]; read-out: EC50): 89 nM; EC50 (Adenosine receptor A1 [6]; read-out: EC50): 156 nM; EC50 (Adenosine receptor A1 [6]; read-out: pEC50 (converted)): 151 nM; Ratio EC50 [9]: 1.8; EC50 (Adenosine receptor A1 [10]; read-out: EC50): 52 nM; EC50 (Adenosine receptor A1 [12]; read-out: EC50): 273 nM; EC50 (Adenosine receptor A1 [12]; read-out: pEC50 (converted)): 269 nM; Emax [13]: 131%; Ratio EC50 [14]: 5.2; Emax [15]: 110%; Emax [16]: 114% |
| Nc1sc2c(c1C(=O)c1ccc(Cl)c(Cl)c1)CCN(CCCOc1ccc(Nc3ncnc4c3ncn4[C@@H]3O[C@H](CO)[C@@H](O)[C@H]3O)cc1)C2 | 100 | 268 | 439 | 245 |  | 417 |  |

From ChEMBL document CHEMBL1156209, “Hybrid ortho/allosteric ligands for the adenosine A(1) receptor” (J Med Chem, 2010)
